{"data": "Published values collected from several papers", "target": "Serine/threonine-protein kinase Nek1 (NEK1, Homo sapiens, UniProt Q96PY6)", "One construct used (Q96PY6 1-1258)": "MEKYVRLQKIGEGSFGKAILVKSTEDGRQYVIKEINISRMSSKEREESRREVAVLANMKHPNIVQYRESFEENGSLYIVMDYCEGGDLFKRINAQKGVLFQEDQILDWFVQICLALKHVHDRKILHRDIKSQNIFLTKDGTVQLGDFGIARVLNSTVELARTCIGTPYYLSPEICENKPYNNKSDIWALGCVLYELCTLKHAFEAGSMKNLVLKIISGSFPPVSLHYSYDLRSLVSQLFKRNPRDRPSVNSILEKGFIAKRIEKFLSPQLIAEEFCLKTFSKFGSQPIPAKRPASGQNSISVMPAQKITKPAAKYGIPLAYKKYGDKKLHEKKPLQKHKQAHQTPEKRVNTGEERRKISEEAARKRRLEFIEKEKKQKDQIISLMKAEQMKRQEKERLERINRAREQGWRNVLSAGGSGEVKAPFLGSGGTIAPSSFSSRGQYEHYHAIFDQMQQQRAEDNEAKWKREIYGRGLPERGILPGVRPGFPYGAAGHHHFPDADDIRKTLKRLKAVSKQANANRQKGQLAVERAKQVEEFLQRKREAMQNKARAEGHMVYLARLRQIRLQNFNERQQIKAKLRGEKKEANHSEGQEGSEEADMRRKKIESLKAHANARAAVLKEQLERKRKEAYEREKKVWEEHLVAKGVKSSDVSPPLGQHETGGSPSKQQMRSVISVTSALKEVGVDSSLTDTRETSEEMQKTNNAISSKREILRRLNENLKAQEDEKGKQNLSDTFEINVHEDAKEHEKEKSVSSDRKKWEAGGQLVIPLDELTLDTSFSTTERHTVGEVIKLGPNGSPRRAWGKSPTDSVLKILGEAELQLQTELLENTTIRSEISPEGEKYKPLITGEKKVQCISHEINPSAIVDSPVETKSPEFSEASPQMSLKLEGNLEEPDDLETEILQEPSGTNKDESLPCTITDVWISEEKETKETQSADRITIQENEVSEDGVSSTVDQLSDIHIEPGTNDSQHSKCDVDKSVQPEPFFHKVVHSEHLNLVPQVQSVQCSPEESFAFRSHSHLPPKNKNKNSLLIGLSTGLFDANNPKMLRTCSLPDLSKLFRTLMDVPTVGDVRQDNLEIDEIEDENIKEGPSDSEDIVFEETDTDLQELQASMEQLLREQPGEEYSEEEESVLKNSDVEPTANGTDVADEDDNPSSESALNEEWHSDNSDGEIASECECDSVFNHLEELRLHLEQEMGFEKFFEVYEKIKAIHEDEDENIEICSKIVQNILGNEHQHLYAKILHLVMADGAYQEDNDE", "note": "Compare with care: the assays were run in different laboratories."}
{"Structure (SMILES)": "COc1cccc2c(NCc3ccccc3)nc(-n3c(N)nc4ccccc43)nc12", "assay": "target engagement in cells, inhibitor, chemoproteomics", "setting": "20 mM", "quantity": "inhibition", "result": "-13%"}
{"Structure (SMILES)": "Cc1c(NC(=O)c2cc(C(N)=O)nc3cc(F)ccc23)c(C(F)(F)F)nn1Cc1ccc(C(C)(C)C)cc1", "assay": "cell-free assay, competition with immobilised ligand", "setting": "1 µM", "quantity": "remaining binding", "result": "97%"}
{"Structure (SMILES)": "CCN1CCN(Cc2ccc(NC(=O)c3ccc(C)c(/C=C/c4cnc5[nH]ccc5c4OC)c3)cc2C(F)(F)F)CC1", "assay": "target engagement in cells, inhibitor, chemoproteomics", "test system": "A-375", "setting": "5 µM", "quantity": "inhibition", "result": "-11.6%"}
{"Structure (SMILES)": "c1ccc(CNc2nc(N3CCOc4ccccc43)nc3c2CCCC3)cc1", "assay": "target engagement in cells, inhibitor, chemoproteomics", "setting": "20 mM", "quantity": "inhibition", "result": "-7.6%"}
{"Structure (SMILES)": "C[C@H](c1ccnc(Nc2nc3ccc(-c4cc(N(C)C)ncn4)cc3[nH]2)c1)N1CCN(C(=O)CC(F)(F)F)CC1", "assay": "cell-free assay, competition with immobilised ligand", "setting": "0.1 µM", "quantity": "remaining binding", "result": "93%"}
{"Structure (SMILES)": "CN1CC(Oc2cnc(C#N)cc2-c2ccn3nc(NC(=O)C4CC4)cc3c2)C1", "assay": "enzyme activity, inhibitor", "setting": "1 µM", "quantity": "inhibition", "result": "8%"}
{"Structure (SMILES)": "Cn1cnc(Br)c1C1=CN(c2ncnc3[nH]cnc23)CCS1", "assay": "enzyme activity, inhibitor, radiometric", "setting": "2 µM", "quantity": "inhibition", "result": "96.5%"}
{"Structure (SMILES)": "CS(=O)(=O)CCNCc1ccc(-c2ccc3ncnc(Nc4ccc(OCc5cccc(F)c5)c(Cl)c4)c3c2)o1", "assay": "cell-free assay", "setting": "0.5 µM", "quantity": "remaining signal", "result": "71.8%"}
{"Structure (SMILES)": "O=C(Nc1cnc(Oc2ccc(F)cc2)nc1)N1CCc2ncccc2[C@@H]1c1ccc(F)cc1", "assay": "cell-free assay, competition with immobilised ligand", "setting": "1 µM", "quantity": "remaining binding", "result": "84%"}
{"Structure (SMILES)": "c1cnn2ncc(-c3ccnc(N4CCC45COC5)n3)c2c1", "assay": "binding", "setting": "1 µM", "quantity": "remaining binding", "result": "100%"}
{"Structure (SMILES)": "Cc1sc(C(=O)NC2COC2)cc1-n1cc(NC(=O)Nc2c(F)cccc2Cl)cn1", "assay": "enzyme activity, inhibitor", "setting": "10 µM", "quantity": "remaining activity", "result": "90.4%"}
{"Structure (SMILES)": "CCOCCn1cc(C(=O)Nc2ccc(-n3nc(-c4cccnc4)cc3C(F)(F)F)cn2)ccc1=O", "assay": "cell-free assay, competition with immobilised ligand", "setting": "1 µM", "quantity": "remaining binding", "result": "100%"}
{"Structure (SMILES)": "N#CCCc1ccc2c(c1)-c1[nH]c3ccc([N+](=O)[O-])cc3c1CC(=O)N2", "assay": "cell-free assay", "setting": "0.5 µM", "quantity": "remaining signal", "result": "132%"}
{"Structure (SMILES)": "COc1cc(Cl)c(C(=O)N[C@@H](CN[C@H]2CC[C@@H](N)CC2)Cc2ccc(C#N)cc2)cc1-c1ccc(CN[C@H](C)c2ccc(C)cc2)o1", "assay": "enzyme activity, inhibitor", "setting": "1 µM", "quantity": "remaining activity", "result": "93%"}
{"Structure (SMILES)": "CC(C)(C)c1nc(-c2cccc(NS(=O)(=O)c3c(F)cccc3F)c2F)c(-c2ccnc(N)n2)s1", "assay": "enzyme activity, inhibitor, radiometric", "setting": "1 µM", "quantity": "remaining activity", "result": "63%"}
{"Structure (SMILES)": "CCCS(=O)(=O)Nc1ccc(F)c(C(=O)c2c[nH]c3ncc(-c4ccc(Cl)cc4)cc23)c1F", "assay": "enzyme activity, inhibitor", "setting": "1 µM", "quantity": "inhibition", "result": "< 20%"}
{"Structure (SMILES)": "CNc1cc(Oc2cc(C(=O)Nc3cc(N4CCN(C)CC4)cc(C(F)(F)F)c3)ccc2C)ncn1", "assay": "target engagement in cells, inhibitor, chemoproteomics", "test system": "Huh-7", "setting": "1 µM", "quantity": "inhibition", "result": "-12.5%"}
{"Structure (SMILES)": "O=C1Nc2ccc(Cl)cc2C1=Cc1cc(Cl)c(O)c(Cl)c1", "assay": "cell-free assay", "setting": "0.5 µM", "quantity": "remaining signal", "result": "81.5%"}
{"Structure (SMILES)": "C[C@@H]1CN(c2cc(-c3nn(C)c4ccc(OC5(C)CC5)cc34)ncn2)C[C@H](C)O1", "assay": "cell-free assay, competition with immobilised ligand", "setting": "1 µM", "quantity": "remaining binding", "result": "83%"}
{"Structure (SMILES)": "COc1cc2ncnc(Nc3ccc(Oc4ccccc4)cc3C)c2cc1OC", "assay": "enzyme activity, inhibitor", "setting": "1 µM", "quantity": "inhibition", "result": "-2%"}
{"Structure (SMILES)": "O=C(Nc1cnn(-c2csc(C(=O)NC3COC3)c2)c1)Nc1c(F)cccc1Cl", "assay": "enzyme activity, inhibitor", "setting": "5 µM", "quantity": "remaining activity", "result": "77.2%"}
{"Structure (SMILES)": "CO[C@@H](C)c1c(Nc2ccc([C@@H](N(C)C(=O)C3CCS(=O)(=O)CC3)C(F)(F)F)cc2)cnc2cc(Cl)nn12", "assay": "cell-free assay, competition with immobilised ligand", "setting": "1 µM", "quantity": "remaining binding", "result": "100%"}
